For assay [1], the species on record is Cavia porcellus. The assay can be described thus: Dose inhibiting the ionotropic response induced by hCGRP-alpha in guinea pig left atrium. Type of assay: functional. As to conditions: Cardiac atrium. An outline of the steps: (§1)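 Atria were taken from male Hartley guinea pigs (350-400 g) and the prostatic vas deferens from male Sprague-Dawley rats (200-250 g). Tissues were mounted on platinum electrodes in oxygenated Krebs-Ringer at 37 °C and equilibrated 1 h at 0.5-1 g tension. Force-transducer responses were recorded to cumulative hCGRPα concentrations, with test peptide (1 µM) added 10 min before. Values are mean ± SE.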

For assay [2], the species on record is Cavia porcellus. The assay can be described thus: Dose inhibiting the chronotropic response induced by hCGRP-alpha in guinea pig right atrium. As to conditions: Cardiac atrium. Type of assay: functional. An outline of the steps: as §1
The species entered for assay [3] is Cavia porcellus. The assay can be described thus: Dose inhibiting the ionotropic response induced by hCGRP-alpha in guinea pig right atrium. The assay is classed as functional. Conditions: Cardiac atrium. An outline of the steps: as §1
The species entered for assay [4] is Rattus norvegicus. The assay can be described thus: Dose inhibiting the twitch response induced by hCGRP-alpha in rat vas deferens. The assay is classed as functional. An outline of the steps:
as §1

The target in assay [5] is Calcitonin gene-related peptide type 1 receptor (Rattus norvegicus, UniProt Q63118). The assay can be described thus: Binding affinity against [125I]-hCalcitonin gene-related peptide type alpha receptor binding sites in rat brain membrane. Type of assay: cell membranes.
Chain of Calcitonin gene-related peptide type 1 receptor (Q63118 whole entry): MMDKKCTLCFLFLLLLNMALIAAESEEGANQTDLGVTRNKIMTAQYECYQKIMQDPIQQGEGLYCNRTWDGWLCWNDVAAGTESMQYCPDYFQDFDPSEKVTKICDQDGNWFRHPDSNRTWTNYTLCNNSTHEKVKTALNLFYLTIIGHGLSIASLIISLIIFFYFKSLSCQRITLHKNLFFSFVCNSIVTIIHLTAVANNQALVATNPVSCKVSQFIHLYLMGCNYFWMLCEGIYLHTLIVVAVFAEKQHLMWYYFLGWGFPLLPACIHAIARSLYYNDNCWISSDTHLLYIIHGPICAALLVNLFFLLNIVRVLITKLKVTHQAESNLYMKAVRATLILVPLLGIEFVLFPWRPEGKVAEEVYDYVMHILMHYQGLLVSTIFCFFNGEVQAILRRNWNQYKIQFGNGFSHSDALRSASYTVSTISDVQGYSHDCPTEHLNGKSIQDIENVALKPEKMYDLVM
For assay [6], the species on record is Cavia porcellus. The assay can be described thus: Dose inhibiting the ionotropic response induced by hCGRP-alpha in guinea pig left atrium relative to hCGRP(8-37). The assay is classed as functional, Cardiac atrium. Also on record: unit not given here.
The species entered for assay [7] is Cavia porcellus. The assay can be described thus: Dose inhibiting the chronotropic response induced by hCGRP-alpha in guinea pig right atrium relative to hCGRP(8-37). The assay is classed as functional, Cardiac atrium. Also on record: unit not given here.
The species named for assay [8] is Cavia porcellus. The assay can be described thus: Dose inhibiting the ionotropic response induced by hCGRP-alpha in guinea pig right atrium relative to hCGRP(8-37). The assay is classed as functional, Cardiac atrium. Also on record: unit not given here.
The species entered for assay [9] is Rattus norvegicus. The assay can be described thus: Dose inhibiting the twitch response induced by hCGRP-alpha in rat vas deferens relative to hCGRP(8-37). Also noted: unit not given here. The assay is classed as functional.

As to `CC(C)C[C@H](NC(=O)CNC(=O)[C@H](C)NC(=O)[C@H](CC(C)C)NC(=O)[C@H](CCCN=C(N)N)NC(=O)[C@H](Cc1c[nH]cn1)NC(=O)[C@@H](NC(=O)[C@@H](NC(=O)[C@@H]1CSSC[C@H](NC(=O)[C@H](C)N)C(=O)N[C@@H](CC(=O)O)C(=O)N[C@@H]([C@@H](C)O)C(=O)N[C@@H](C)C(=O)N[C@@H]([C@@H](C)O)C(=O)N1)C(C)C)[C@@H](C)O)C(=O)N[C@@H](CC(C)C)C(=O)N[C@@H](CO)C(=O)N[C@@H](CCCN=C(N)N)C(=O)N[C@@H](CO)C(=O)NCC(=O)NCC(=O)N[C@H](C(=O)N[C@H](C(=O)N[C@@H](CCCCN)C(=O)N[C@@H](CC(N)=O)C(=O)N[C@@H](CC(N)=O)C(=O)N[C@@H](Cc1ccccc1)C(=O)N[C@H](C(=O)N1CCC[C@H]1C(=O)N[C@H](C(=O)N[C@@H](CC(N)=O)C(=O)N[C@H](C(=O)NCC(=O)N[C@@H](CO)C(=O)N[C@@H](CCCCN)C(=O)N[C@@H](C)C(=O)N[C@@H](Cc1ccccc1)C(N)=O)C(C)C)[C@@H](C)O)C(C)C)C(C)C)C(C)C`, the EC50 (usually the concentration at which the effect is half-maximal) was determined as 8.7 nM in the assay filed under Cavia porcellus [1], 19 nM in the assay listed under Cavia porcellus [2], 7.9 nM in the assay listed under Cavia porcellus [3] and 1.4 nM in the assay filed under Rattus norvegicus [4].

Take `CC(C)C[C@H](NC(=O)CNC(=O)[C@H](C)NC(=O)[C@H](CC(C)C)NC(=O)[C@@H](N)CCCN=C(N)N)C(=O)N[C@@H](CC(C)C)C(=O)N[C@@H](CO)C(=O)N[C@@H](CCCN=C(N)N)C(=O)N[C@@H](CO)C(=O)NCC(=O)NCC(=O)N[C@H](C(=O)N[C@H](C(=O)N[C@@H](CCCCN)C(=O)N[C@@H](CC(N)=O)C(=O)N[C@@H](CC(N)=O)C(=O)N[C@@H](Cc1ccccc1)C(=O)N[C@H](C(=O)N1CCC[C@H]1C(=O)N[C@H](C(=O)N[C@@H](CC(N)=O)C(=O)N[C@H](C(=O)NCC(=O)N[C@@H](CO)C(=O)N[C@@H](CCCCN)C(=O)N[C@@H](C)C(=O)N[C@@H](Cc1ccccc1)C(N)=O)C(C)C)[C@@H](C)O)C(C)C)C(C)C)C(C)C`: the EC50 in the assay filed under Cavia porcellus [1] was 30 nM; in the assay filed under Cavia porcellus [2], 65 nM; in the assay listed under Cavia porcellus [3], 89 nM; in the assay listed under Rattus norvegicus [4] it was 1.4 nM.

Regarding H-VTHRAAGLLSRSGGVVKNNFVPTNVGSKAF-NH2, the concentration for half-maximal inhibition (IC50) (usually the midpoint of a concentration-inhibition curve) in assay [5] was determined as 22 nM. Also, the EC50 in the assay listed under Cavia porcellus [1] was determined as 89 nM; in the assay listed under Cavia porcellus [2], 116 nM; in the assay listed under Cavia porcellus [3] it was 116 nM; in the assay filed under Rattus norvegicus [4], 2.2 nM. The Relative potency in the assay filed under Cavia porcellus [6] amounted to 46; in the assay filed under Cavia porcellus [7] it was 40; in the assay filed under Cavia porcellus [8] it was 43; in the assay filed under Rattus norvegicus [9] it was 33.

As to H-VTHALAGLLSRSGGVVKNNFVPTNVGSKAF-NH2, the IC50 in assay [5] stood at 33 nM. In addition, the concentration giving a half-maximal response (EC50) in the assay listed under Cavia porcellus [1] is 58 nM; in the assay filed under Cavia porcellus [2], 83 nM; in the assay listed under Cavia porcellus [3], 106 nM; in the assay filed under Rattus norvegicus [4], 3.1 nM. In addition, the Relative potency in the assay listed under Cavia porcellus [6] stood at 30; in the assay listed under Cavia porcellus [7] it was 29; in the assay filed under Cavia porcellus [8], 40; in the assay filed under Rattus norvegicus [9] it was 46.

As for `CC(C)C[C@H](NC(=O)CNC(=O)[C@H](C)NC(=O)[C@H](CC(C)C)NC(=O)[C@H](CCCNC(=N)N)NC(=O)[C@H](Cc1cnc[nH]1)NC(=O)[C@@H](NC(=O)[C@@H](N)C(C)C)[C@@H](C)O)C(=O)N[C@@H](CC(C)C)C(=O)N[C@@H](CO)C(=O)N[C@@H](CCCNC(=N)N)C(=O)N[C@@H](CO)C(=O)NCC(=O)NCC(=O)N[C@H](C(=O)N[C@H](C(=O)N[C@@H](CCCCN)C(=O)N[C@@H](CC(N)=O)C(=O)N[C@@H](CC(N)=O)C(=O)N[C@@H](Cc1ccccc1)C(=O)N[C@H](C(=O)N1CCC[C@H]1C(=O)N[C@H](C(=O)N[C@@H](CC(N)=O)C(=O)N[C@H](C(=O)NCC(=O)N[C@@H](CO)C(=O)N[C@@H](CCCCN)C(=O)N[C@@H](C)C(=O)N[C@@H](Cc1ccccc1)C(N)=O)C(C)C)[C@@H](C)O)C(C)C)C(C)C)C(C)C`, the EC50 in the assay listed under Cavia porcellus [1] is 194 nM; in the assay filed under Cavia porcellus [2] it was 290 nM; in the assay filed under Cavia porcellus [3], 267 nM; in the assay listed under Rattus norvegicus [4] it was 6.7 nM.

As for `CC(C)C[C@H](NC(=O)CNC(=O)[C@H](C)NC(=O)[C@H](CC(C)C)NC(=O)[C@H](CCCN=C(N)N)NC(=O)[C@@H](N)Cc1c[nH]cn1)C(=O)N[C@@H](CC(C)C)C(=O)N[C@@H](CO)C(=O)N[C@@H](CCCN=C(N)N)C(=O)N[C@@H](CO)C(=O)NCC(=O)NCC(=O)N[C@H](C(=O)N[C@H](C(=O)N[C@@H](CCCCN)C(=O)N[C@@H](CC(N)=O)C(=O)N[C@@H](CC(N)=O)C(=O)N[C@@H](Cc1ccccc1)C(=O)N[C@H](C(=O)N1CCC[C@H]1C(=O)N[C@H](C(=O)N[C@@H](CC(N)=O)C(=O)N[C@H](C(=O)NCC(=O)N[C@@H](CO)C(=O)N[C@@H](CCCCN)C(=O)N[C@@H](C)C(=O)N[C@@H](Cc1ccccc1)C(N)=O)C(C)C)[C@@H](C)O)C(C)C)C(C)C)C(C)C`, in [5], the IC50 is 10 nM. For the same compound, the half-maximal effective concentration (EC50) in the assay listed under Cavia porcellus [1] amounted to 65 nM; in the assay filed under Cavia porcellus [2] it was 77 nM; in the assay listed under Cavia porcellus [3], 114 nM; in the assay filed under Rattus norvegicus [4], 3.2 nM. Further, the Relative potency in the assay listed under Cavia porcellus [6] is 34; in the assay filed under Cavia porcellus [7] it was 27; in the assay listed under Cavia porcellus [8] it was 43; in the assay filed under Rattus norvegicus [9], 48.

Consider `CC(C)C[C@H](NC(=O)CNC(=O)[C@H](C)NC(=O)[C@H](CC(C)C)NC(=O)[C@H](CCCN=C(N)N)NC(=O)[C@H](Cc1c[nH]cn1)NC(=O)[C@H](C)NC(=O)[C@@H](N)C(C)C)C(=O)N[C@@H](CC(C)C)C(=O)N[C@@H](CO)C(=O)N[C@@H](CCCN=C(N)N)C(=O)N[C@@H](CO)C(=O)NCC(=O)NCC(=O)N[C@H](C(=O)N[C@H](C(=O)N[C@@H](CCCCN)C(=O)N[C@@H](CC(N)=O)C(=O)N[C@@H](CC(N)=O)C(=O)N[C@@H](Cc1ccccc1)C(=O)N[C@H](C(=O)N1CCC[C@H]1C(=O)N[C@H](C(=O)N[C@@H](CC(N)=O)C(=O)N[C@H](C(=O)NCC(=O)N[C@@H](CO)C(=O)N[C@@H](CCCCN)C(=O)N[C@@H](C)C(=O)N[C@@H](Cc1ccccc1)C(N)=O)C(C)C)[C@@H](C)O)C(C)C)C(C)C)C(C)C`, for which, in assay [5], the IC50 came out at 6.8 nM. Besides, the EC50 was found to be 117 nM in the assay listed under Cavia porcellus [1], 238 nM in the assay filed under Cavia porcellus [2], 193 nM in the assay filed under Cavia porcellus [3] and 2.4 nM in the assay listed under Rattus norvegicus [4]. Further, the Relative potency in the assay listed under Cavia porcellus [6] is 60; in the assay filed under Cavia porcellus [7], 82; in the assay filed under Cavia porcellus [8] it was 72; in the assay filed under Rattus norvegicus [9] it was 36.

As to `CC(C)C[C@H](NC(=O)CNC(=O)[C@H](C)NC(=O)[C@H](CC(C)C)NC(=O)[C@H](CCCN=C(N)N)NC(=O)[C@H](Cc1c[nH]cn1)NC(=O)[C@@H](N)[C@@H](C)O)C(=O)N[C@@H](CC(C)C)C(=O)N[C@@H](CO)C(=O)N[C@@H](CCCN=C(N)N)C(=O)N[C@@H](CO)C(=O)NCC(=O)NCC(=O)N[C@H](C(=O)N[C@H](C(=O)N[C@@H](CCCCN)C(=O)N[C@@H](CC(N)=O)C(=O)N[C@@H](CC(N)=O)C(=O)N[C@@H](Cc1ccccc1)C(=O)N[C@H](C(=O)N1CCC[C@H]1C(=O)N[C@H](C(=O)N[C@@H](CC(N)=O)C(=O)N[C@H](C(=O)NCC(=O)N[C@@H](CO)C(=O)N[C@@H](CCCCN)C(=O)N[C@@H](C)C(=O)N[C@@H](Cc1ccccc1)C(N)=O)C(C)C)[C@@H](C)O)C(C)C)C(C)C)C(C)C`, the EC50 in the assay listed under Cavia porcellus [1] stood at 215 nM; in the assay filed under Cavia porcellus [2], 180 nM; in the assay listed under Cavia porcellus [3], 225 nM; in the assay filed under Rattus norvegicus [4] it was 7.6 nM.

Regarding `CC(C)C[C@H](NC(=O)CNC(=O)[C@H](C)NC(=O)[C@H](CC(C)C)NC(=O)[C@H](CCCN=C(N)N)NC(=O)[C@H](C)NC(=O)[C@@H](NC(=O)[C@@H](N)C(C)C)[C@@H](C)O)C(=O)N[C@@H](CC(C)C)C(=O)N[C@@H](CO)C(=O)N[C@@H](CCCN=C(N)N)C(=O)N[C@@H](CO)C(=O)NCC(=O)NCC(=O)N[C@H](C(=O)N[C@H](C(=O)N[C@@H](CCCCN)C(=O)N[C@@H](CC(N)=O)C(=O)N[C@@H](CC(N)=O)C(=O)N[C@@H](Cc1ccccc1)C(=O)N[C@H](C(=O)N1CCC[C@H]1C(=O)N[C@H](C(=O)N[C@@H](CC(N)=O)C(=O)N[C@H](C(=O)NCC(=O)N[C@@H](CO)C(=O)N[C@@H](CCCCN)C(=O)N[C@@H](C)C(=O)N[C@@H](Cc1ccccc1)C(N)=O)C(C)C)[C@@H](C)O)C(C)C)C(C)C)C(C)C`, the EC50 in the assay listed under Cavia porcellus [1] was determined as 95 nM; in the assay listed under Cavia porcellus [2], 129 nM; in the assay listed under Cavia porcellus [3], 179 nM; in the assay listed under Rattus norvegicus [4] it was 3.2 nM.

Values taken from ChEMBL document CHEMBL1126178, “Structure-activity study of hCGRP8-37, a calcitonin gene-related peptide receptor antagonist” (J Med Chem, 1992).
